For assay [1], the system named is MCF7. In words: In vitro inhibitory activity against mammary carcinoma MCF-7 cell lines. Conditions: Homo sapiens. It is filed as functional, cell-based. The method in brief:
(§1)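 Cells kept in RPMI 1640 with 10% FBS, penicillin and streptomycin, under 5% CO2, and subcultured twice weekly in log phase. They were seeded at 2.5-3 × 10² per well and left 4 h to adhere. Drug from 10 mM DMSO stocks was given at 1 pM–100 µM final (DMSO ≤0.25%), n = 8, for 7 days. MTT was added for 4 h, formazan dissolved in DMSO/glycine buffer, and absorbance read at 550 nm as viable cell number.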

In assay [2] the test system is MDA-MB-468. As to the kind of experiment: In vitro inhibitory activity against mammary carcinoma MDA 468 cell lines. It is filed as functional, cell-based. Conditions: Homo sapiens. The essentials: (§2)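 MDA 468 cells kept in RPMI 1640 with 10% FBS and antibiotics under 5% CO2. They were seeded at 2.5-3 × 10² per well and left 4 h to attach. Drug from 10 mM DMSO stocks was diluted to 1 pM–100 µM final (DMSO ≤0.25%), n = 8, and incubated 10 days. MTT was added for 4 h, formazan solubilized in DMSO/glycine buffer, and A550 read as a measure of viable cells.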

The next assay has as its system T-24. In words: In vitro cytotoxicity against T24 human bladder cancer cell line.
In the next assay the test system is MDA-MB-231. In words: In vitro cytotoxicity against MDA 231 human breast cancer cell line with EGFR positive erbB3 positive. It is filed as functional, cell-based. The essentials: as §1
For assay [3], the system named is MCF7. In words: In vitro cytotoxicity against MCF-7/Adr human breast cancer cell line. The format is functional, cell-based. The essentials:
as §1

Assay [4] relates to MDA-MB-468. In words: In vitro cytotoxicity against MDA 468 human breast cancer cell line with ER negative EGFR positive. It is filed as functional, cell-based. The method in brief: as §2
The subject of the next assay is A2780. In words: In vitro cytotoxicity against A2780 human ovarian cancer cell line. The format is functional, cell-based.
For the next assay, the system named is ZR-75-1. In words: In vitro cytotoxicity against ZR 75 human breast cancer cell line with ER positive. It is filed as functional, cell-based. The essentials:
as §1

In a further assay the test system is T47D. As to the kind of experiment: In vitro cytotoxicity against T47D human breast cancer cell line with ER negative. It is filed as functional, cell-based. The method in brief:
as §1

Another assay deals with IGR-37 cell line. In words: In vitro cytotoxicity against […] human melanoma cancer cell line. The format is functional, cell-based.
Another assay relates to HT-29. As to the kind of experiment: In vitro cytotoxicity against HT-29 human colon cancer cell line. The format is functional, cell-based.
The subject of the next assay is SK-BR-3. In words: In vitro cytotoxicity against SKBR 3 human breast cancer cell line with ER negative. The format is functional, cell-based. The essentials: as §1
In a further assay the test system is DU-145. As to the kind of experiment: In vitro cytotoxicity against DU-145 human prostate cancer cell line. The format is functional, cell-based. The essentials:
as §1

Assay [5] deals with MCF7. As to the kind of experiment: In vitro cytotoxicity against MCF-7 human breast cancer cell line with ER positive. It is filed as functional, cell-based. The method in brief:
as §1

In the next assay the test system is PC-3. In words: In vitro cytotoxicity against PC-3 human prostate cancer cell line. It is filed as functional, cell-based. The essentials: as §1
The next assay has as its system WiDr. As to the kind of experiment: In vitro cytotoxicity against WiDr human colon cancer cell line. The format is functional, cell-based.
The test system of the next assay is A204. As to the kind of experiment: In vitro cytotoxicity against A204 human rhabdomyosarcoma cancer cell line. The format is functional, cell-based.

With `c1ccc2sc(-c3ccc(N4CCCCC4)cc3)nc2c1`, the IC50 with MCF7 [1] and in the assay on MDA-MB-468 [2] was above 10 µM in each case.
For the molecule `Nc1ccc(-c2nc3ccccc3[nH]2)cc1`, the results for the IC50 in the assay on MCF7 [1] and in the assay with MDA-MB-468 [2] were above 1 µM and above 10 µM, respectively.
As for `Cc1cc(-c2nc3ccccc3s2)cc(Cl)c1N`, the results for the IC50 in the assay with MCF7 [1] and in the assay with MDA-MB-468 [2] were below 0.01 µM and above 0.001 µM, respectively.
`Nc1ccc(-c2nc3ccccc3o2)cc1`: the IC50 in the assay on MCF7 [1] is below 0.01 µM; in the assay on MDA-MB-468 [2] it was above 1 µM.
On to `c1ccc2sc(-c3ccc(N4CCOCC4)cc3)nc2c1`, for which the IC50 in the assay with MCF7 [1] and with MDA-MB-468 [2] was above 10 µM throughout.
`COc1cc(OC)c2nc(-c3ccc(N)cc3)sc2c1` gave an IC50 in the assay on MCF7 [1] above 10 µM.
For the molecule `c1ccc2sc(-c3ccncc3)nc2c1`, the concentration for half-maximal inhibition (IC50) with MCF7 [1] and with MDA-MB-468 [2] was above 10 µM in each case.
For `Nc1ccc(-c2nc3ccccc3s2)cc1O`, the IC50 in the assay with MCF7 [1] is above 0.0001 µM; with MDA-MB-468 [2] it was above 10 µM.
Molecule `N#Cc1cc(-c2nc3ccccc3s2)ccc1N` came in with an IC50 in the assay with MCF7 [1] below 0.01 µM.
With `Nc1ncc(-c2nc3ccccc3s2)cc1Br`, the IC50 with MCF7 [1] and in the assay with MDA-MB-468 [2] was below 0.01 µM in each case.
As for `Nc1ccc(-c2nc3ccccc3s2)cn1`, the IC50 in the assay on MCF7 [1] and in the assay with MDA-MB-468 [2] was above 10 µM each time.
Regarding `COc1cc(OC)c2sc(-c3ccc(N)cc3)nc2c1`, the IC50 in the assay on MCF7 [1] and with MDA-MB-468 [2] was above 10 µM each time.
`COc1cccc2sc(-c3ccc(N)cc3Cl)nc12`: the IC50 in the assay on MCF7 [1] and in the assay with MDA-MB-468 [2] was above 10 µM in each case.
`Nc1ccc(-c2nc3cc(OCc4ccccc4)ccc3s2)c(Cl)c1`: the IC50 with MCF7 [1] and in the assay with MDA-MB-468 [2] was above 10 µM throughout.
Consider `Nc1ccc(-c2nc3ccccc3s2)cc1Cl`, for which the IC50 in the assay on MCF7 [1] was below 0.0001 µM; with MDA-MB-468 [2] it was below 0.1 µM.
For the molecule `COc1ccc2nc(-c3ccc(N)c(I)c3)sc2c1`, the IC50 in the assay on MCF7 [1] and in the assay on MDA-MB-468 [2] was below 0.0001 µM in each case.
Consider `COc1cc2nc(-c3ccc(N)cc3)sc2cc1OC`, for which the IC50 in the assay on MCF7 [1] and in the assay with MDA-MB-468 [2] was above 10 µM throughout.
Regarding `CCc1cc(-c2nc3ccccc3s2)ccc1N`, the IC50 in the assay with MCF7 [1] and in the assay on MDA-MB-468 [2] was below 0.0001 µM throughout.
Molecule `Nc1ccc(-c2nc3cc(O)cc(O)c3s2)cc1` registered an IC50 in the assay with MCF7 [1] above 10 µM.
As to `c1ccc2sc(-c3ccc(N4CCCC4)cc3)nc2c1`, the IC50 in the assay on MCF7 [1] was below 1 µM.
With `COc1ccc2nc(-c3ccc(N)cc3)sc2c1`, the figures for the IC50 with MCF7 [1] and with MDA-MB-468 [2] were below 0.0001 µM and above 10 µM, respectively.
For `Nc1ccc(-c2nc3ccccc3s2)cc1`, the IC50 with MCF7 [1] was below 0.0001 µM; with T-24 it was above 30 µM; in the assay on MDA-MB-231, 0.017 µM; in the assay on MCF7 [3] it was above 10 µM; in the assay with MDA-MB-468 [4], 0.0016 µM; in the assay with A2780, above 30 µM. The IC50 was below 0.001 µM with MDA-MB-468 [2]; 0.028 µM in the assay with ZR-75-1; above 10 µM in the assay on T47D; above 30 µM with IGR-37 cell line; above 30 µM with HT-29; 0.0081 µM in the assay with SK-BR-3. Further, the IC50 with DU-145 was above 30 µM; with MCF7 [5] it was 0.0008 µM; in the assay on PC-3, above 30 µM; in the assay on WiDr, above 30 µM; in the assay on A204, above 30 µM.
For `Nc1ccc(-c2nc3ccc(O)cc3s2)cc1`, the results for the IC50 in the assay with MCF7 [1] and in the assay with MDA-MB-468 [2] were above 1 µM and above 10 µM, respectively.

The record behind these values is ChEMBL document CHEMBL1129614, “Antitumor benzothiazoles. 3. Synthesis of 2-(4-aminophenyl)benzothiazoles and evaluation of their activities against breast cancer cell lines in vitro and in vivo” (J Med Chem, 1996).
